Results taken from ChEMBL document CHEMBL3286372, “Design, synthesis and structure-activity relationship of novel semi-synthetic flavonoids as antiproliferative agents” (2014).

Experiments:
[1] = Growth inhibition of human OVCAR4 cells after 48 hrs by coulter counting analysis; assay type: functional; conditions: OVCAR-4, 48 h
Method in brief: (§1)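 Five-dose NCI-60 follow-up, 0.01–100 µM, made from DMSO stock in buffered saline (final DMSO <1%), in duplicate wells. Cells in RPMI 1640 with 10% FBS at 6×10^4 cells/ml, 37 °C, 5% CO2, 48 h. Cells diluted tenfold in saline, Coulter-counted and corrected for dilution. GI50, TGI and LC50 taken from log concentration–percent growth curves.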

[2] = Growth inhibition of human OVCAR8 cells after 48 hrs by coulter counting analysis; assay type: functional; conditions: OVCAR-8, 48 h; method in brief: as §1
[3] = test system: SK-OV-3; assay: Growth inhibition of human SKOV3 cells after 48 hrs by coulter counting analysis; assay type: functional; conditions: SK-OV-3, 48 h; method in brief: as §1
[4] = test system: ACHN; assay: Growth inhibition of human ACHN cells after 48 hrs by coulter counting analysis; assay type: functional
Method in brief: (§2)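 NCI five-dose screen at 0.01-100 µM, diluted from DMSO stocks in buffered saline (final DMSO <1%). Cells at 6×10^4 cells/ml in RPMI 1640 with 10% FBS, in duplicate wells, at 37 °C under 5% CO2 for 48 h. Cells diluted tenfold in saline and Coulter-counted. GI50, TGI and LC50 taken from log concentration-growth inhibition curves.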

[5] = test system: CAKI-1; assay: Growth inhibition of human CAKI-1 cells after 48 hrs by coulter counting analysis; assay type: functional; conditions: CAKI-1, 48 h; method in brief: as §2
[6] = Growth inhibition of human RXF393 cells after 48 hrs by coulter counting analysis; assay type: functional; conditions: RXF 393, 48 h; method in brief: as §1
[7] = test system: TK-10; assay: Growth inhibition of human TK10 cells after 48 hrs by coulter counting analysis; assay type: functional; conditions: TK-10, 48 h
Method in brief: (§3)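 NCI five-dose screen, 0.01-100 µM, from DMSO stocks diluted in buffer saline (final DMSO <1%). Cells grown in RPMI 1640 + 10% FBS, seeded at 6×10^4 cells/ml, in duplicate wells. Exposure 48 h at 37 °C, 5% CO2. Cells diluted 10-fold in saline and counted by Coulter counter. GI50 derived from log concentration–percent growth inhibition curves. Controls carried matching PBS/saline/DMSO.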

[8] = test system: MCF7; assay: Growth inhibition of human MCF7 cells after 48 hrs by coulter counting analysis; assay type: functional; conditions: MCF7, 48 h; method in brief: as §2
[9] = Growth inhibition of human BT549 cells after 48 hrs by coulter counting analysis; assay type: functional; conditions: BT-549, 48 h; method in brief: as §2
[10] = test system: T47D; assay: Growth inhibition of human T47D cells after 48 hrs by coulter counting analysis; assay type: functional; method in brief: as §1
[11] = target: Cyclin-dependent kinase 2/cyclin E1 (Homo sapiens) (UniProt P24864+P24941); assay: Inhibition of CDK2/Cyclin E1 (unknown origin) at 20 uM after 30 mins by scintillation counting analysis relative to control; assay type: protein-complex assay
Method in brief: (§4)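 Recombinant kinases, cloned, expressed and purified in-house. Radiometric ³³P-ATP assay with kinase at ~10-50 nM final and 1-5 µg peptide or protein substrate. Compound at 20 µM final, in duplicate. Reaction started by adding ATP, run 30 min at ambient temperature, then spotted on P81 phosphocellulose. Plates washed in 1% phosphoric acid and counted by scintillation. No-substrate blank subtracted. Result is mean % activity change versus DMSO control.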

[12] = target: Glycogen synthase kinase-3 beta (Homo sapiens) (UniProt P49841); assay: Inhibition of GSK-3beta (unknown origin) at 20 uM after 30 mins by scintillation counting analysis relative to control; method in brief: as §4
[13] = test system: CCRF-CEM; assay: Growth inhibition of human CCRF-CEM cells after 48 hrs by coulter counting analysis; assay type: functional; method in brief: as §2
[14] = test system: K562; assay: Growth inhibition of human K562 cells after 48 hrs by coulter counting analysis; assay type: functional; conditions: K562, 48 h; method in brief: as §2
[15] = Growth inhibition of human MOLT4 cells after 48 hrs by coulter counting analysis; assay type: functional; conditions: MOLT-4, 48 h; method in brief: as §1
[16] = test system: RPMI-8226; assay: Growth inhibition of human RPMI8226 cells after 48 hrs by coulter counting analysis; assay type: functional; conditions: RPMI-8226, 48 h; method in brief: as §1
[17] = test system: A549; assay: Growth inhibition of human A549/ATCC cells after 48 hrs by coulter counting analysis; assay type: functional; conditions: A549, 48 h; method in brief: as §2
[18] = Growth inhibition of human EKVX cells after 48 hrs by coulter counting analysis; assay type: functional; method in brief: as §2
[19] = Growth inhibition of human HOP92 cells after 48 hrs by coulter counting analysis; assay type: functional; conditions: HOP-92, 48 h; method in brief: as §2
[20] = test system: NCI-H226; assay: Growth inhibition of human NCI-H226 cells after 48 hrs by coulter counting analysis; assay type: functional; conditions: NCI-H226, 48 h; method in brief: as §1
[21] = test system: NCI-H460; assay: Growth inhibition of human NCI-H460 cells after 48 hrs by coulter counting analysis; assay type: functional; conditions: NCI-H460, 48 h; method in brief: as §1
[22] = test system: NCI-H522; assay: Growth inhibition of human NCI-H522 cells after 48 hrs by coulter counting analysis; assay type: functional; conditions: NCI-H522, 48 h; method in brief: as §1
[23] = test system: COLO 205; assay: Growth inhibition of human COLO205 cells after 48 hrs by coulter counting analysis; assay type: functional; conditions: COLO 205, 48 h; method in brief: as §2
[24] = test system: KM12; assay: Growth inhibition of human KM12 cells after 48 hrs by coulter counting analysis; assay type: functional; conditions: KM12, 48 h; method in brief: as §2
[25] = test system: SW-620; assay: Growth inhibition of human SW620 cells after 48 hrs by coulter counting analysis; assay type: functional; conditions: SW-620, 48 h; method in brief: as §1
[26] = test system: SF-268; assay: Growth inhibition of human SF268 cells after 48 hrs by coulter counting analysis; assay type: functional; conditions: SF-268, 48 h; method in brief: as §1
[27] = test system: SNB-75; assay: Growth inhibition of human SNB75 cells after 48 hrs by coulter counting analysis; assay type: functional; conditions: SNB-75, 48 h; method in brief: as §1
[28] = test system: U-251; assay: Growth inhibition of human U251 cells after 48 hrs by coulter counting analysis; assay type: functional; conditions: U-251, 48 h; method in brief: as §3
[29] = test system: Malme-3M; assay: Growth inhibition of human MALME-3M cells after 48 hrs by coulter counting analysis; assay type: functional; method in brief: as §2
[30] = test system: M14; assay: Growth inhibition of human M14 cells after 48 hrs by coulter counting analysis; assay type: functional; conditions: M14, 48 h; method in brief: as §2
[31] = test system: MDA-MB-435; assay: Growth inhibition of human MDA-MB-435 cells after 48 hrs by coulter counting analysis; assay type: functional; conditions: MDA-MB-435, 48 h; method in brief: as §2
[32] = test system: SK-MEL-2; assay: Growth inhibition of human SK-MEL-2 cells after 48 hrs by coulter counting analysis; assay type: functional; conditions: SK-MEL-2, 48 h; method in brief: as §1
[33] = test system: SK-MEL-28; assay: Growth inhibition of human SK-MEL-28 cells after 48 hrs by coulter counting analysis; assay type: functional; conditions: SK-MEL-28, 48 h; method in brief: as §1
[34] = Growth inhibition of human UACC257 cells after 48 hrs by coulter counting analysis; assay type: functional; conditions: UACC-257, 48 h; method in brief: as §3
[35] = Growth inhibition of human UACC62 cells after 48 hrs by coulter counting analysis; assay type: functional; conditions: UACC-62, 48 h; method in brief: as §3
[36] = Growth inhibition of human OVCAR3 cells after 48 hrs by coulter counting analysis; assay type: functional; conditions: OVCAR-3, 48 h; method in brief: as §1
[37] = test system: A498; assay: Growth inhibition of human A498 cells after 48 hrs by coulter counting analysis; assay type: functional; conditions: A498, 48 h; method in brief: as §2
[38] = Growth inhibition of human UO31 cells after 48 hrs by coulter counting analysis; assay type: functional; conditions: UO-31, 48 h; method in brief: as §3
[39] = test system: SNB-19; assay: Growth inhibition of human SNB19 cells after 48 hrs by coulter counting analysis; assay type: functional; conditions: SNB-19, 48 h; method in brief: as §1

Chain of Glycogen synthase kinase-3 beta (Homo sapiens) (P49841 whole entry, looked up): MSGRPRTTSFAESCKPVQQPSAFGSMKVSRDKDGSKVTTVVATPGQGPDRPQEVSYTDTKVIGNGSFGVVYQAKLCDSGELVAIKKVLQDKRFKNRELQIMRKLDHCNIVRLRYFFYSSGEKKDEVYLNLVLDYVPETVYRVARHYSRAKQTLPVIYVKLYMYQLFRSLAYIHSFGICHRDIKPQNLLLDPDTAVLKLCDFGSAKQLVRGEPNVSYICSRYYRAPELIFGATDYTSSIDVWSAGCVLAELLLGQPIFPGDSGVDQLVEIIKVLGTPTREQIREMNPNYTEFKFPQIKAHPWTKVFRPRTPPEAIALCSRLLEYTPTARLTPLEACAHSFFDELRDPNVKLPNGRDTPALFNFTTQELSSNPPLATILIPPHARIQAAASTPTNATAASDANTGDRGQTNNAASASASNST

Row | SMILES | GI50 [1] [nM] | GI50 [2] [nM] | GI50 [3] [nM] | GI50 [4] [nM] | GI50 [5] [nM] | GI50 [6] [nM] | GI50 [8] [nM] | GI50 [10] [nM] | inhibition [11] [%] | inhibition [12] [%] | GI50 [13] [nM] | GI50 [14] [nM] | GI50 [15] [nM] | GI50 [16] [nM] | GI50 [17] [nM] | GI50 [19] [nM] | GI50 [20] [nM] | GI50 [21] [nM] | GI50 [22] [nM] | GI50 [23] [nM] | further results
1 | COc1c2occc2c(OC)c2c(=O)c(CN3CCOCC3)c(/C=C/c3ccc(Cl)cc3)oc12 | 2750 | 2780 | 3560 | 2470 | 2450 | 2360 | 2100 | 4310 | 0 | 5 | 1780 | 3280 | 2840 | 1940 | 2850 | 1280 | 2790 | 2050 | 1770 | 2760 | GI50 [7]: 5320 nM; GI50 [9]: 2380 nM; GI50 [18]: 2850 nM; GI50 [24]: 2100 nM; GI50 [25]: 3320 nM; GI50 [26]: 2810 nM; GI50 [27]: 2410 nM; GI50 [28]: 3050 nM; GI50 [29]: 2240 nM; GI50 [30]: 2760 nM; GI50 [31]: 2050 nM; GI50 [32]: 1650 nM; GI50 [33]: 2170 nM; GI50 [34]: 2350 nM; GI50 [35]: 1900 nM; GI50 [36]: 2340 nM
2 | COc1c(C(=O)/C=C/c2ccc(Cl)cc2)c(O)c(Br)c2occc12 | 3280 | 3430 | 1110 | 5090 | 3350 | 2370 | 2360 | 3380 | 5 | 30 | 2660 | 2880 | 2090 | 2780 | 6720 | 1390 | 2840 | 2990 | 2800 | 1760 | GI50 [37]: 3920 nM; GI50 [7]: 3480 nM; GI50 [38]: 2590 nM; GI50 [18]: 4180 nM; GI50 [24]: 3490 nM; GI50 [25]: 2710 nM; GI50 [26]: 3500 nM; GI50 [39]: 8240 nM; GI50 [27]: 1800 nM; GI50 [28]: 3220 nM; GI50 [29]: 2610 nM; GI50 [30]: 4820 nM; GI50 [31]: 3050 nM; GI50 [32]: 4160 nM; GI50 [33]: 9860 nM; GI50 [34]: 4980 nM; GI50 [35]: 3470 nM; GI50 [36]: 1910 nM
3 | COc1c2ccoc2c(/C=C/C=O)c2oc(-c3ccccc3)cc(=O)c12 | 3200 | 2860 | 6340 | 20800 | 15400 | 4260 | 2720 | 2140 | 6 | 58 | 1850 | 3210 | 2060 | 2240 | 21500 | 11500 | 4140 | 11300 | 17600 | 27700 | GI50 [37]: 7440 nM; GI50 [38]: 3630 nM; GI50 [9]: 2880 nM; GI50 [24]: 16500 nM; GI50 [25]: 2160 nM; GI50 [26]: 4230 nM; GI50 [39]: 12000 nM; GI50 [27]: 8300 nM; GI50 [28]: 3060 nM; GI50 [29]: 3470 nM; GI50 [30]: 3320 nM; GI50 [31]: 4830 nM; GI50 [32]: 10600 nM; GI50 [33]: 2730 nM; GI50 [34]: 11500 nM; GI50 [35]: 5450 nM; GI50 [36]: 5190 nM
